According to PMC12264769 (RSC Medicinal Chemistry, 2025):
Like-named read-outs stand apart in the source and are kept apart here.

Assays:
[1] = system: normal human embryonic kidney (HEK-293) cell line; experiment: MTT cytotoxicity towards normal cell line HEK-293; format: cell-based
[2] = system: human breast cancer cell line (MCF-7); experiment: MTT anti-proliferative assay, MCF-7; format: cell-based
[3] = system: murine mammary carcinoma cell line (4T1); experiment: MTT anti-proliferative assay, 4T1; format: cell-based; conditions: read-out: 4T1 IC50, 48-hour treatment, mean ± SD (n = 2)
[4] = system: prostatic small cell carcinoma cell line (PC-3); experiment: MTT anti-proliferative assay, PC-3; format: cell-based
MCF-7 cells [5] = experiment: Nuclear staining assay; format: cell-based, human; conditions: MCF-7, IC50, 48 hours, vs control and BG-45
MCF-7 cells [6] = experiment: annexin-V/FITC-PI apoptosis assay; format: cell-based, human; conditions: MCF-7, 48 hours, at respective IC50
MCF-7 cells [7] = experiment: ROS generation; format: cell-based, human; conditions: MCF-7, IC50 dose, vs 1% DMSO control
Summary of the method: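 After 24 h in 12-well plates, MCF-7 cells were treated for 48 h with test compound, reference compound, or 1% DMSO as control. Medium was replaced with 10 μM DCFH-DA for 10 min at 37 °C in darkness. DCF fluorescence was imaged by laser scanning confocal microscopy at 60× (ex 485 nm, em 535 nm). Intensity was quantified by image analysis as relative fluorescence (%) versus control. Data are mean standard deviation (n = 2), with one-way ANOVA.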

[8] = read-out: HEK-293 IC50, MTT, 48-hour treatment, mean ± SD (n = 2)
[9] = read-out: MCF-7 IC50, MTT, 48-hour treatment, mean ± SD (n = 2)
[10] = read-out: PC-3 IC50, MTT, 48-hour treatment, mean ± SD (n = 2)
[11] = Homo sapiens, MCF7, 48 h, read-out: MCF-7 IC50, MTT, 48-hour treatment, mean ± SD (n = 2)

| Compound | IC50 [1, 8] | IC50 [2, 9] | IC50 [3] | IC50 [4, 10] | IC50 [2, 11] | also measured |
| --- | --- | --- | --- | --- | --- | --- |
| COc1ccc(-c2noc(-c3cccs3)c2C(F)(F)F)cc1 [TTI-3] | 102.2 ± 0.27 µM | 21.5 ± 0.11 µM | 24.3 ± 0.24 µM | 21.97 ± 0.21 µM | – | – |
| COc1ccc(-c2noc(-c3cccs3)c2C(F)(F)F)cc1OC [TTI-4, 3-(3,4-dimethoxyphenyl)-5-(thiophen-2-yl)-4-(trifluoromethyl)isoxazole] | 70.49 ± 0.22 µM | 2.91 ± 0.13 µM | 11.6 ± 0.35 µM | 8.08 ± 0.29 µM | – | superior anti-breast cancer activity than TTI-3 ([2]; MCF-7 IC50 compared with TTI-3): 7 times |
| FC(F)(F)c1c(-c2ccc3c(c2)OCCO3)noc1-c1cccs1 [TTI-5, 3-(2,3-dihydrobenzo[b][1,4]dioxin-6-yl)-5-(thiophen-2-yl)-4-(trifluoromethyl)isoxazole] | 109.7 ± 0.13 µM | – | 28.6 ± 0.09 µM | 26.89 ± 0.11 µM | – | – |
| COc1cc(-c2noc(-c3cccs3)c2C(F)(F)F)cc(OC)c1OC [TTI-6, 5-(thiophen-2-yl)-4-(trifluoromethyl)-3-(3,4,5-trimethoxyphenyl)isoxazole] | – | 1.91 ± 0.09 µM | 10.9 ± 0.2 µM | 7.67 ± 0.31 µM | 1.92 µM | IC50 ([1]; Homo sapiens, HEK293, 48 h, read-out: HEK-293 IC50, MTT, 48-hour treatment, mean ± SD (n = 2)): 68.29 ± 0.11 µM; selectivity for MCF-7 over other cancer cell lines (first value) ([2]; matches 4T1/MCF-7 IC50 ratio): 5.70 fold; selectivity for MCF-7 over other cancer cell lines (second value) ([2]; matches PC-3/MCF-7 IC50 ratio): 4 fold; selectivity for MCF-7 cells over HEK-293 cell lines ([2]; ratio of IC50 values): 35.62 fold; nuclear / cell morphology (DAPI, AO staining) (MCF-7 cells [5]): significant alteration in cell morphology; total apoptotic percentage (Q2 and Q4) (MCF-7 cells [6]): 50.0 ± 1.3%; relative fluorescence intensity vs control (ROS) (MCF-7 cells [7]): significant increase |
| FC(F)(F)c1c(-c2ccc(Cl)cc2)noc1-c1cccs1 [TTI-9] | 96.6 ± 0.47 µM | 20.4 ± 0.21 µM | 21.72 ± 0.19 µM | 21.92 ± 0.21 µM | – | – |
| FC(F)(F)c1ccc(-c2noc(-c3cccs3)c2C(F)(F)F)cc1 [TTI-11] | 92.75 ± 0.15 µM | 19.3 ± 0.24 µM | 19.36 ± 0.19 µM | 20.99 ± 0.19 µM | – | – |
| O=[N+]([O-])c1ccc(-c2noc(-c3cccs3)c2C(F)(F)F)cc1 [TTI-12, 3-(4-nitrophenyl)-5-(thiophen-2-yl)-4-(trifluoromethyl)isoxazole] | 83.77 ± 0.28 µM | 17.03 ± 0.12 µM | 17 ± 0.31 µM | 15.4 ± 0.25 µM | – | – |
| COc1ccc(-c2noc(-c3ccc(C)s3)c2C(F)(F)F)cc1OC [TTI-13, 3-(3,4-dimethoxyphenyl)-5-(5-methylthiophen-2-yl)-4-(trifluoromethyl)isoxazole] | 75.91 ± 0.16 µM | – | 15.15 ± 0.1 µM | 14.2 ± 0.41 µM | 13.4 ± 0.19 µM | – |
| COc1ccc(-c2noc(-c3cccs3)c2C(F)F)cc1OC [TTI-14, 4-(difluoromethyl)-3-(3,4-dimethoxyphenyl)-5-(thiophen-2-yl)isoxazole] | 71.14 ± 0.21 µM | 9.09 ± 0.25 µM | 11.7 ± 0.14 µM | – | – | IC50 ([4]; 48 h, read-out: PC-3 IC50, MTT, 48-hour treatment, mean ± SD (n = 2)): 13 ± 0.17 µM |
| FC(F)(F)c1c(-c2cnn3c(-c4ccccc4)ccnc23)noc1-c1cccs1 [TTI-15, 3-(7-phenylpyrazolo[1,5-a]pyrimidin-3-yl)-5-(thiophen-2-yl)-4-(trifluoromethyl)isoxazole] | 74.3 ± 0.25 µM | – | 14.3 ± 0.21 µM | 13.7 ± 0.39 µM | 9.44 ± 0.22 µM | – |
